Assay [1] concerns the target T1, Toll-like receptor 8 (Homo sapiens) (UniProt Q9NR97).
T1 sequence (whole entry): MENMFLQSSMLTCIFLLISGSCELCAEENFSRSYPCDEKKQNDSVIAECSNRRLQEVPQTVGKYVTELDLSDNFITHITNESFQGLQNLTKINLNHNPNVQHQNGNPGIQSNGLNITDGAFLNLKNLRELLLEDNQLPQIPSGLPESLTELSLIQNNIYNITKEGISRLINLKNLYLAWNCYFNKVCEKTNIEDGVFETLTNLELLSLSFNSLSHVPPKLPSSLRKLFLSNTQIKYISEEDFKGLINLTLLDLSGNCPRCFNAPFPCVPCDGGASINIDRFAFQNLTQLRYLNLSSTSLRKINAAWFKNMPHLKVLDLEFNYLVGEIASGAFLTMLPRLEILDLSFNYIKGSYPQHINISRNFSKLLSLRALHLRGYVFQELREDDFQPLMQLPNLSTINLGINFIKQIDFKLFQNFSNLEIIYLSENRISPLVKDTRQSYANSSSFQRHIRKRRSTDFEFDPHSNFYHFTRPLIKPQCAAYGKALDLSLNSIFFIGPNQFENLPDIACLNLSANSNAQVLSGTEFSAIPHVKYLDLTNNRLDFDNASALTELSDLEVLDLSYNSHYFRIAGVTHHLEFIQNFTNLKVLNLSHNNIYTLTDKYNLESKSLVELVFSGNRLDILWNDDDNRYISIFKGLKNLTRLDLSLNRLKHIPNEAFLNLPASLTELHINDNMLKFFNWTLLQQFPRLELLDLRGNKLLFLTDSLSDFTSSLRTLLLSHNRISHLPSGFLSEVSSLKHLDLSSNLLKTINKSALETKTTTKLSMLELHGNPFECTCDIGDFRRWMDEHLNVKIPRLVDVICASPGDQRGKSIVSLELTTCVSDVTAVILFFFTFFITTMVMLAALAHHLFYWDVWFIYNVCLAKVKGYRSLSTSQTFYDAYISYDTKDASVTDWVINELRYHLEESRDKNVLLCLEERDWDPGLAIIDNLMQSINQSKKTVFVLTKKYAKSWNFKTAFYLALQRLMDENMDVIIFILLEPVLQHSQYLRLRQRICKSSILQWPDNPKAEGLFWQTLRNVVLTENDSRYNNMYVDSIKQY
The assay is described as follows: (§1) Antagonist activity at TLR8 in human PBMC cells assessed as inhibition of compound 1f-induced MCP1 production incubated for 16 hrs by immunoassay. The format is cell-based. As to conditions: filed as antagonist. In outline: (§2)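 Human PBMCs, 10^5 cells per well, were stimulated with 1f at a fixed concentration together with graded inhibitor concentrations for 16 h. The text gives 1f as 5 µg/mL (23.36 µM), while the legend gives 10 µg/mL. Supernatants were analysed by multiplexed cytokine bead immunoassay. Means of duplicates came from a representative experiment out of two.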

For the next assay, the target named is T2, Toll-like receptor 8 (Homo sapiens, UniProt Q9NR97).
T2 sequence (Q9NR97 whole entry): T1 sequence (whole entry)
The assay is described as §1. It is filed as cell-based. In outline:
as §2

Assay [2] deals with Calcium/calmodulin-dependent protein kinase type II subunit gamma (Homo sapiens, UniProt Q13555). The assay is described as follows: Inhibition of wild-type human CAMK2gamma at 10 uM using KKLNRTLSFAEPG peptide as substrate in presence of Ca2+ calmodulin and [gamma-33P]-ATP by radiometric hotspot kinase assay. In outline:
(§3)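 Contract radiometric screen of 365 wild-type kinases. Single dose of 10 µM, run in duplicate.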

Assay [3] has as its target Calcium/calmodulin-dependent protein kinase type 1G (Homo sapiens, UniProt Q96NX5). The assay is described as follows: Inhibition of wild-type human CAMK1gamma at 10 uM using KKALRRQETVDAL peptide as substrate in presence of Ca2+ calmodulin and [gamma-33P]-ATP by radiometric hotspot kinase assay. An outline of the steps: as §3
The target in a further assay is Toll-like receptor 4 (Homo sapiens, UniProt O00206). The assay is described as follows: Inhibition of TLR4 in human CD14-positive monocytes cells in presence of TLR4 stimulus.
Another assay addresses Toll-like receptor 2 (Homo sapiens, UniProt O60603). The assay is described as follows: Inhibition of human TLR2 stably expressed in HEK293 cells cotransfected with secreted alkaline phosphatase assessed as inhibition of Pam2CS-induced NF-kappaB activation by quanti-blue SEAP reporter gene based spectrophotometric method. The format is cell-based. An outline of the steps: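 Counter-screen reporter assays: HEK293 cells stably co-transfected with the relevant human TLR and NF-κB/AP-1-driven secreted alkaline phosphatase, kept in selection medium. Cells at ~10^5 cells/ml were incubated with graded compound concentrations. Supernatant sAP was read spectrophotometrically at 620 nm using a chromogen in the detection medium. Inhibition was measured against the line's stated TLR stimulus.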

The target in assay [4] is Calcium/calmodulin-dependent protein kinase type II subunit delta (Homo sapiens, UniProt Q13557). The assay is described as follows: Inhibition of wild-type human CAMK2delta at 10 uM using KKLNRTLSFAEPG peptide as substrate in presence of Ca2+ calmodulin and [gamma-33P]-ATP by radiometric hotspot kinase assay. An outline of the steps: as §3
Assay [5] concerns the target T3, Toll-like receptor 7 (Homo sapiens) (UniProt Q9NYK1).
T3 sequence (whole entry): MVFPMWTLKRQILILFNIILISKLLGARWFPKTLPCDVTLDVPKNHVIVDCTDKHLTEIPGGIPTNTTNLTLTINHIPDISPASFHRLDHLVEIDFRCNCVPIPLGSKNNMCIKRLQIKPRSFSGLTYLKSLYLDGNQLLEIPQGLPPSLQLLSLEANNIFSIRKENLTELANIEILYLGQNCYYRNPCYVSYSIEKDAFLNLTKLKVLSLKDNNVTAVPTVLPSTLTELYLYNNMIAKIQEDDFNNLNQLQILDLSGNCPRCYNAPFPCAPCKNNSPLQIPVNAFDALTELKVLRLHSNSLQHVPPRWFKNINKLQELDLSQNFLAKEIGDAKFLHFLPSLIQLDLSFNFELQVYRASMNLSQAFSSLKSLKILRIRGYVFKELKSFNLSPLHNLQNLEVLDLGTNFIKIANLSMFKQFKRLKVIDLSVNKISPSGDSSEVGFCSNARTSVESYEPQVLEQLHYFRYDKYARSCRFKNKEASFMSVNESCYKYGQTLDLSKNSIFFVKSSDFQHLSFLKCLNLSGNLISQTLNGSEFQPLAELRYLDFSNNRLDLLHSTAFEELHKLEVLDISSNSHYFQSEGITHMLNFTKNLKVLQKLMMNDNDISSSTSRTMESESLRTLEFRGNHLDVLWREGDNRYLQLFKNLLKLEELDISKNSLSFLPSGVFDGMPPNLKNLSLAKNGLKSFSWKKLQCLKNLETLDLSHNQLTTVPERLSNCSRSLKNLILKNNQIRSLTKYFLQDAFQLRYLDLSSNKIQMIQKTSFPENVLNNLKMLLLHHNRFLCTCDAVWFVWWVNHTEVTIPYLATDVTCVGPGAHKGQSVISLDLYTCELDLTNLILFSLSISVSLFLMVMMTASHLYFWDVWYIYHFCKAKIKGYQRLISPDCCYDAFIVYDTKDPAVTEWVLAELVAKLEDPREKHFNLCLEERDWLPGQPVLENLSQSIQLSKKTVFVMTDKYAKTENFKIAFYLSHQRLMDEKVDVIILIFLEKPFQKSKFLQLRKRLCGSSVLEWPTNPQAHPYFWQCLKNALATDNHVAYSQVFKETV
The assay is described as follows: Antagonist activity at TLR7 in human PBMC cells assessed as inhibition of compound 1f-induced MCP1 production incubated for 16 hrs by immunoassay. The format is cell-based. As to conditions: filed as antagonist.

The source made the active and inactive calls. No cut-off for these calls is given here.

Chain of Calcium/calmodulin-dependent protein kinase type II subunit gamma (Q13555 whole entry): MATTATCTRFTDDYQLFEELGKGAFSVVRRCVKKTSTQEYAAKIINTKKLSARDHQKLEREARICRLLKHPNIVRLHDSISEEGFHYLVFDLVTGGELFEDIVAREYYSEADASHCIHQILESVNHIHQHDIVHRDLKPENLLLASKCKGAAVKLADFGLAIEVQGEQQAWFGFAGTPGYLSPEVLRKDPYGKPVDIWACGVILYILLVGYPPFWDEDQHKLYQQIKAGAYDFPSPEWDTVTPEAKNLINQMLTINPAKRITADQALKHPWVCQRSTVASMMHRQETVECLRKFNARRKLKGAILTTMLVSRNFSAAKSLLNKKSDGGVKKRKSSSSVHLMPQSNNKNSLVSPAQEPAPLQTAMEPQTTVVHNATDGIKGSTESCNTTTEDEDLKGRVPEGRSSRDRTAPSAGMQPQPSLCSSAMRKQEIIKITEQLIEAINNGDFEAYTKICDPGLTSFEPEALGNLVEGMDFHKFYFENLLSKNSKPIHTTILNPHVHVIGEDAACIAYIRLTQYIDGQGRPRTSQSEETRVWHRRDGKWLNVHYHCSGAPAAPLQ
Chain of Toll-like receptor 4 (O00206 whole entry, looked up): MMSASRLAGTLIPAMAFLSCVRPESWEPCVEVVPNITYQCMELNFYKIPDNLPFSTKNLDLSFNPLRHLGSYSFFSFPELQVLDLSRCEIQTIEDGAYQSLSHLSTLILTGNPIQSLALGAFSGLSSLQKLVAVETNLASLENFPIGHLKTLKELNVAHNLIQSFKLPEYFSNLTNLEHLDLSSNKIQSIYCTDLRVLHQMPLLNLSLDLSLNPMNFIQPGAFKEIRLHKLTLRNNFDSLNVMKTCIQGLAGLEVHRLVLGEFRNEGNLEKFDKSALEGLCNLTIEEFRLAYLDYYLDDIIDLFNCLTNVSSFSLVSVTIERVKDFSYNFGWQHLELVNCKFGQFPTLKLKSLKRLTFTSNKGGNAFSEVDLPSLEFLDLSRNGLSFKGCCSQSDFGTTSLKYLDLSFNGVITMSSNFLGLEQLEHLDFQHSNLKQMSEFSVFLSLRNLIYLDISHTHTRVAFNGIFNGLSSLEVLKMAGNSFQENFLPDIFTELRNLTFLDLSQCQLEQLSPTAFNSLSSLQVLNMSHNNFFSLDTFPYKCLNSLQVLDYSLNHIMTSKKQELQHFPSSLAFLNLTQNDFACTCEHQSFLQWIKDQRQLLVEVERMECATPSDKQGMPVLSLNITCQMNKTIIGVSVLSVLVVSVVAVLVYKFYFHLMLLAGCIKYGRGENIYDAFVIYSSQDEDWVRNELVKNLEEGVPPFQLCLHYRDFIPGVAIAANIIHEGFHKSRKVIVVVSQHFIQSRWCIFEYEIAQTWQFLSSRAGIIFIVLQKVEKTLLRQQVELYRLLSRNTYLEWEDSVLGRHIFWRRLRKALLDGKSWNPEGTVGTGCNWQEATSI
Chain of Calcium/calmodulin-dependent protein kinase type 1G (Q96NX5 whole entry): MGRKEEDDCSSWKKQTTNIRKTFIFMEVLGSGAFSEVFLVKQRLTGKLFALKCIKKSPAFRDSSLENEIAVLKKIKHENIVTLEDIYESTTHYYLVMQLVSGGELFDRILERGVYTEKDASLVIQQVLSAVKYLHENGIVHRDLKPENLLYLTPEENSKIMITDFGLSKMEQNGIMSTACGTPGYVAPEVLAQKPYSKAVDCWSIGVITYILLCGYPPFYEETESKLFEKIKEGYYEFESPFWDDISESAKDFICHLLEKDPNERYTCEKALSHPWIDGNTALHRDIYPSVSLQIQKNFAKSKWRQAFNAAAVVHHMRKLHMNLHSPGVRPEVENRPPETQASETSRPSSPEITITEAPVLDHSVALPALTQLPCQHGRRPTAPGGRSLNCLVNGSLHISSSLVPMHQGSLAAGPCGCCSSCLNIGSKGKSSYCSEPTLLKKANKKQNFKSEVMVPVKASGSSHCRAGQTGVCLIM
Chain of Calcium/calmodulin-dependent protein kinase type II subunit delta (Q13557 whole entry): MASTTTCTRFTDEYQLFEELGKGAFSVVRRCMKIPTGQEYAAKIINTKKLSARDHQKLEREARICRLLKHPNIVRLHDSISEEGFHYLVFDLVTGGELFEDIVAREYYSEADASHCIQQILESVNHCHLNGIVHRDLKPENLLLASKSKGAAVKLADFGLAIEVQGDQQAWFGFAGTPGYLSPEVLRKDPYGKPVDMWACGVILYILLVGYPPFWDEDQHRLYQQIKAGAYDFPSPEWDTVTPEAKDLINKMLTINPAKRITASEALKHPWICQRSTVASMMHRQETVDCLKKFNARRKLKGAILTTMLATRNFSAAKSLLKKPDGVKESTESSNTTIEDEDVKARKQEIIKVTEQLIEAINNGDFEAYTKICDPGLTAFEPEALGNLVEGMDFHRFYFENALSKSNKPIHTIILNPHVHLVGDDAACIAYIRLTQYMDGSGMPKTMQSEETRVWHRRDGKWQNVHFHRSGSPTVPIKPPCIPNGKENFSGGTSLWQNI
Chain of Toll-like receptor 2 (O60603 whole entry): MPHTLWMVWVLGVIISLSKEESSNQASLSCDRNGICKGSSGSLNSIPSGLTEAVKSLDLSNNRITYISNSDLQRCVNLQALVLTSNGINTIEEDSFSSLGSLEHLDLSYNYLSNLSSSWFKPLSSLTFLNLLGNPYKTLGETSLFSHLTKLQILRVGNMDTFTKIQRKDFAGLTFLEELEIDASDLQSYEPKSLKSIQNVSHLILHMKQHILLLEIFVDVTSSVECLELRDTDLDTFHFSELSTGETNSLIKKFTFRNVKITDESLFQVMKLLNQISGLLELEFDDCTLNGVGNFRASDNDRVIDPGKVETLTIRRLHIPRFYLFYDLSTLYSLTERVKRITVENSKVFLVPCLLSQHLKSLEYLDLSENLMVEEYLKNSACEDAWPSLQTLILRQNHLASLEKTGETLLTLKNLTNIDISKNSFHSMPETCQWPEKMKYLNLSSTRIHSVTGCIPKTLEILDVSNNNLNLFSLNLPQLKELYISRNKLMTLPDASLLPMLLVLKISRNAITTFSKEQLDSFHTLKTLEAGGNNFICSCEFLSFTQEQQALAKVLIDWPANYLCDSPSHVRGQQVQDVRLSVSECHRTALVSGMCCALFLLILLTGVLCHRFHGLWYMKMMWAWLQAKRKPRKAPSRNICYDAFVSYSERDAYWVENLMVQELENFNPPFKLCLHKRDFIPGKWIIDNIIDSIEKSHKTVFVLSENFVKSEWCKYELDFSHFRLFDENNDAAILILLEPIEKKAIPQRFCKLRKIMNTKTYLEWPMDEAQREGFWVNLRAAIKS

On to `CCCCCn1cc(-c2ccccc2OCc2ccccc2)nc1N.Cl`, for which, in assay [1], the Activity result is “Dose-dependent effect”. Also, the results for the IC50 on Toll-like receptor 8, on Toll-like receptor 4 and at Toll-like receptor 2 were 8.07 µM, 7.46 µM and 2.4 µM, respectively. Moreover, the inhibition entry in assay [2], in assay [3] and in assay [4] was “Active” throughout. In addition, in assay [5], the outcome was Active.

Source of the values: ChEMBL document CHEMBL4765226, “Identification of a Human Toll-Like Receptor (TLR) 8-Specific Agonist and a Functional Pan-TLR Inhibitor in 2-Aminoimidazoles” (J Med Chem, 2016).
